Only some compounds are listed: those with a hit (about 1.5% of all), similar ones and a draw of the others.
CXCR6 block: blocks human CXCR6 beta-arrestin recruitment | O00574 | actives 0.36% (n = 360,000) | CHO-K1 PathHunter CXCR6 beta-arrestin, luminescence | inhibition, % at 20 µM; in the data active = inhibition above about 34%, passing the limit was not always enough;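 note: antagonist mode with CXCL16 agonist at 10 nM final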
Target sequence (O00574 whole entry, looked up): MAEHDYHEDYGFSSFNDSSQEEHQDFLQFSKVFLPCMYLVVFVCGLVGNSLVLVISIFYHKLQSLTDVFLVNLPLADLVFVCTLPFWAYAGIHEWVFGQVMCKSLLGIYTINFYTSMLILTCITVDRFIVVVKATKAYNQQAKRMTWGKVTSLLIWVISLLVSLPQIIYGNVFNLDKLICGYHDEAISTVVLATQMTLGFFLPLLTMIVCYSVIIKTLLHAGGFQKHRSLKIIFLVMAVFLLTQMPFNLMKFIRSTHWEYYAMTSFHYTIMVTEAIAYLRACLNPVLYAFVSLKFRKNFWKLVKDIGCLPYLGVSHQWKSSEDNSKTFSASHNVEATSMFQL
CCR6 antag: CCR6 (human) receptor antagonism; actives 0.49% (n = 340,000); inhibition, % at 20 µM; CHO-K1 CCR6 PathHunter beta-arrestin, luminescence, CCL20-stimulated; P51684;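 active = compounds whose inhibition of the agonist-driven luminescence signal at 20 µM reaches about 50%, limit read from the data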;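 note: cells stimulated with CCL20 at 14 nM final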
APJ antagonist: blocks the human apelin receptor APJ. inhibition, % at 20 µM. P35414. CHO-K1 APJ beta-arrestin complementation, luminescence. actives 0.32% (n = 330,000);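 active = inhibition above about 40% at 20 µM, limit read from the data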;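 note: cells challenged with 10 nM apelin-13 agonist together with compound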
APJ ag: agonists of human APJ apelin receptor | AID 2520 | P35414 | actives 0.11% (n = 330,000) | activation, % at 20 µM | CHO-K1 APJ PathHunter beta-arrestin, luminescence; 0% DMSO wells, 100% apelin;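 active = activation more than six SD over the plate average, tested at 20 µM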
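Assay system: engineered CHO-K1 APJ arrestin reporter cells; Amount: 1000 CHO-K1 reporter cells seeded per well; Dosing: one dose, 20 µM compound, 1% DMSO; Times: compound stimulation 90 min at 25 °C, detection 60 min; Measured by: luminescent beta-gal fragment complementation, chemiluminescent substrate; Read-out: APJ–arrestin association signal; Controls: DMSO vs Apelin-13 10 nM.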
EBI2 block: antagonists of human EBI2 receptor. P32249. EBI2 beta-arrestin recruitment, luminescence, 7a,25-OHC stimulated. inhibition, % at 5 µM. actives 0.81% (n = 360,000). AID 651636; in the data active = inhibition above about 38%;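 note: enzyme fragment complementation signal reports receptor beta-arrestin coupling in cells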
EBI2 conf: confirmation of human EBI2 receptor antagonists; EBI2 beta-arrestin luminescence, 7a,25-OHC antagonism; actives 29% (n = 2,400); inhibition, % at 5 µM; shares compounds with EBI2 block;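 active = inhibition of at least 50%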
EBI2 agonist: activates EBI2, counter-screen for EBI2 antagonists; shares compounds with EBI2 block; EBI2-expressing cells, agonist mode, luminescence, 60 min; 0% vehicle, 100% 7α,25-dihydroxycholesterol control; activation, % at 5 µM; 2,400 tested, under 10 active; AID 652000;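 active = activation of at least 50%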
bGal cs: inhibits E. coli beta-galactosidase, counter-screen for EBI2 antagonists; purified beta-galactosidase, luminescent Galacton Star, 15 min; inhibition, % at 5 µM; actives 1% (n = 2,400); shares compounds with EBI2 block;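 active = replicate-average signal at least 3 plate SD below neutral wells, shown as high inhibition, flagging enzyme-inhibiting false positives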;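 note: higher means stronger loss of beta-gal luminescence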
Large screens that a line does not name were inactive (follow-up assays come after a bar, where shown).

O=C(NCc1ccc(F)cc1)C1CCCN(C(=O)Nc2ccccc2)C1 (stereo unspecified)	EBI2 block 50.3 | EBI2 conf inactive | EBI2 agonist inactive | bGal cs inactive
COc1ccc(-c2cc3nc(C)c(CCC(=O)NCc4ccc(F)cc4)c(C)n3n2)c(OC)c1	EBI2 block 53 | EBI2 conf inactive | EBI2 agonist inactive | bGal cs inactive
O=C(Nc1ccc2ccccc2c1)c1ccc2[nH]c(=O)c(=O)[nH]c2c1	none
O=C(O/N=C1\C(=O)N(c2ccccc2)c2ccccc21)C1CC1	none
COc1ccccc1-c1cnc2c(Nc3cccc(OC(F)(F)C(F)F)c3)nccn12	EBI2 block 67.6 (no result: CCR6 antag, APJ antagonist, APJ ag) | EBI2 conf inactive | EBI2 agonist inactive | bGal cs inactive
CC(C)(C)c1ccc(Cn2cnc(-c3ccc([N+](=O)[O-])cc3)c2)cc1	EBI2 block 51 | EBI2 conf inactive | EBI2 agonist inactive | bGal cs inactive
COc1cc(F)ccc1-c1cc(C(=O)Nc2ccc(NC(C)=O)cc2)[nH]n1	none (no result: CCR6 antag, APJ antagonist, APJ ag)
COCCCNC(=O)c1cc(-c2cccnc2)nc2ccc(S(=O)(=O)N3CCCCCC3)cc12	none
Cc1nc(N2CCC(C)CC2)c2c(C)c(C(=O)Nc3ccccc3C(F)(F)F)sc2n1	EBI2 block 45 | EBI2 conf inactive | EBI2 agonist inactive | bGal cs inactive
Cc1ccc(CNC(=O)C2=CCN(S(=O)(=O)c3ccc(C)cc3)CC2)cc1	EBI2 block 66.2 (no result: CCR6 antag) | EBI2 conf inactive | EBI2 agonist inactive | bGal cs inactive
Cc1ccc(S(=O)(=O)N(CCC(=O)NCc2ccc(S(N)(=O)=O)cc2)c2ccccc2)cc1	none
O=C(Cc1ccc(Cl)cc1)Nc1cccc(-c2nnc(-c3ccco3)o2)c1	EBI2 block 71 | EBI2 conf inactive | EBI2 agonist inactive | bGal cs inactive
Cc1cccc(N2CCN(C(=O)c3ccc4ccccc4c3)CC2C)c1 (stereo unspecified)	EBI2 block 64.8 | EBI2 conf inactive | EBI2 agonist inactive | bGal cs inactive
COc1ccc(C(=O)CNc2ccccc2Br)cc1	none
CCCN(C(=O)/C=C/c1ccc(S(=O)(=O)N(CC)CC)cc1)C1CCS(=O)(=O)C1 (stereo unspecified)	none
CC(=O)CCc1ccc(Oc2nc(-c3cccnc3)nc3ccccc23)cc1	EBI2 block 54 | EBI2 conf inactive | EBI2 agonist inactive | bGal cs inactive
Cc1nn(CCCC(=O)Nc2cc(Oc3ccccc3)cc([N+](=O)[O-])c2)c(C)c1[N+](=O)[O-]	none
O=C(NC1CCCCC1)c1ccc(-c2cn[nH]c2)c2ccoc12	none (no result: CCR6 antag, APJ antagonist, APJ ag)
O=[N+]([O-])c1ccc(O)c(/C=N/NC2=NS(=O)(=O)c3ccccc32)c1	none
Cc1ccc(CNC(=O)C2CCN(C(=O)Nc3ccc(C)cc3)CC2)cc1	EBI2 block 61.6 | EBI2 conf inactive | EBI2 agonist inactive | bGal cs inactive
Cc1ccc(S(=O)(=O)N2CCN(C(=O)CCc3c[nH]c4ccccc34)CC2)c(C)c1	EBI2 block 47 | EBI2 conf inactive | EBI2 agonist inactive | bGal cs inactive
CCCCC(=O)NC(c1cccc([N+](=O)[O-])c1)c1c(OC(C)=O)ccc2ccccc12 (stereo unspecified)	EBI2 block 39 | EBI2 conf inactive | EBI2 agonist inactive | bGal cs inactive
COc1cccc(CN2CC(C(=O)NCCOc3ccccc3)CCC2=O)c1 (stereo unspecified)	none
C/C(=N\Nc1ncnc2sc(C)c(C)c12)c1ccccn1	APJ antagonist 46.9, EBI2 block 54.6 | EBI2 conf 52.6 | EBI2 agonist inactive | bGal cs inactive
CCOc1ccccc1CN(Cc1ccco1)S(=O)(=O)c1ccc(-n2cnnn2)c(OC)c1	EBI2 block 49 (no result: APJ antagonist, APJ ag) | EBI2 conf inactive | EBI2 agonist inactive | bGal cs inactive
NC(=O)[C@@H]1CC2(CC(c3cccc(NC(=O)COc4ccc(Cl)cc4)c3)=NO2)CN1C(=O)COc1ccc(Cl)cc1 (stereo partly specified)	EBI2 block 52.8 | EBI2 conf inactive | EBI2 agonist inactive | bGal cs inactive
CCN(CC)S(=O)(=O)c1ccc(C(=O)NCc2ccc(C)cc2)cc1	EBI2 block 63 | EBI2 conf 55 | EBI2 agonist inactive | bGal cs inactive
Cc1cccc(-n2c(SCC(=O)N3CCC(C(=O)O)CC3)nc3ccccc3c2=O)c1C	none
O=C(COC(=O)/C=C/c1ccc(OC(F)F)cc1)NC(=O)NCc1ccccc1	EBI2 block 50 | EBI2 conf inactive | EBI2 agonist inactive | bGal cs inactive
CC1(C(=O)Nc2cccc3ncccc23)CCN1C(=O)Cc1ccc(-c2ccccc2)cc1 (stereo unspecified)	EBI2 block 69.0 (no result: CCR6 antag, APJ antagonist, APJ ag) | EBI2 conf inactive | EBI2 agonist inactive | bGal cs inactive
C=CCN1C(=O)NC(c2ccccc2)(C(F)(F)F)S/C1=C(\C#N)c1nnc(N2CCOCC2)n1-c1ccccc1 (stereo unspecified)	EBI2 block 53 | EBI2 conf 53 | EBI2 agonist inactive | bGal cs inactive
CSc1ccc(CCNC(=O)c2ccc(CS(=O)Cc3ccc(Cl)cc3)o2)cc1 (stereo unspecified)	EBI2 block 53.8 | EBI2 conf inactive | EBI2 agonist inactive | bGal cs inactive
CC(=O)Nc1ccc(NCCc2cccs2)cc1	none (no result: CCR6 antag, APJ antagonist, APJ ag)
Oc1ccc(O)c(C=NNC(=S)NC2CC3CC2C2C=CCC32)c1 (stereo unspecified)	EBI2 block 49 (no result: CCR6 antag, APJ antagonist, APJ ag) | EBI2 conf inactive | EBI2 agonist inactive | bGal cs inactive
NC(=O)c1ccc(NC(=O)CSc2nc3ccccc3c(=O)n2CCCN2CCOCC2)cc1	none
Cc1ccc(S(=O)(=O)Nc2ccccc2)cc1[N+](=O)[O-]	none (no result: APJ antagonist, APJ ag)
CCCCn1c(N)c(N(CC(C)C)C(=O)c2cccc(S(=O)(=O)N3CCN(C)CC3)c2)c(=O)[nH]c1=O	none
CCOC(=O)[C@]12Cc3c(cc(OC)c(OC)c3OC)[C@H]1N(C1CCCCC1)C(=O)c1cc(OC)ccc12	none (no result: CCR6 antag, APJ antagonist, APJ ag)
O=C(O)C1(Nc2ccccc2Cl)CCCC1	none (no result: APJ antagonist, APJ ag)
CCn1c(SCc2ccc(Cl)cc2Cl)nc2nc3c(cc2c1=O)CCCC3	EBI2 block 63 | EBI2 conf inactive | EBI2 agonist inactive | bGal cs inactive
O=C(CSc1nnc(NC(=O)C2CC2)s1)Nc1ccccc1Cl	none
COc1ccccc1OCC(=O)N/N=C1/SCC(=O)N1Cc1ccccc1	none

High-throughput results deposited in PubChem by Sanford-Burnham Center for Chemical Genomics.
